Assay results as given in ChEMBL document CHEMBL4665652, “Discovery of novel quinoline sulphonamide derivatives as potent, selective and orally active RORγ inverse agonists” (Bioorg Med Chem Lett, 2019).

Experiments:
[1] = (§1) In vivo inverse agonist activity at RORgamma in MOG(35-55) peptide/PTX-induced mechanistic C57BL/6 mouse model assessed as anti-CD3 induced IL-17F level in serum at 10 mg/kg, po dosed for 5 days during MOG/PTX priming and followed by 45 mins prior to anti-CD3 challenge and measured after 2 hrs relative to control; type: functional; conditions: time 5 day
Procedure, shortened: (§2)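 Mice immunized with mouse MOG35-55 peptide plus pertussis toxin. After 5 days, compound given orally as a suspension in methylcellulose 400cp + 1% poloxamer, 45 min before an anti-CD3 challenge. Circulating cytokines measured 2 h later. Comparison vs vehicle by Dunnett post test.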

[2] = as §1, with “100” for “10”; type: functional; conditions: time 5 day; procedure, shortened: as §2
[3] = target: CYP2C9 (Homo sapiens, UniProt P11712); test: Inhibition of CYP2C9 (unknown origin) at 1 uM relative to control; type: ADME
[4] = Unbound plasma clearance in mouse at 10 mg/kg, po or 1 mg/kg, iv; type: ADME, organism-based; conditions: in vivo
Procedure, shortened: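 Mouse PK using two routes: iv at 1 mg/kg and po at 10 mg/kg. The po dose was a suspension in 1% methylcellulose 400cp + 0.1% Poloxamer 188. Unbound plasma clearance derived from the plasma profiles.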

[5] = Stability in human microsomes assessed as unbound intrinsic clearance; type: ADME, Microsome
Procedure, shortened: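 Unbound intrinsic clearance measured in human and mouse liver microsomes, expressed in L/h/kg. Values are geometric means of at least two separate runs.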

[6] = target: T1, Nuclear receptor ROR-gamma (Homo sapiens, UniProt P51449); test: Inverse agonist activity at RORgamma in human CD4+ T cells assessed as inhibition of IL17A secretion after 72 hrs by ELISA; type: cell-based, CD4+ve Th
T1 sequence (P51449 whole entry): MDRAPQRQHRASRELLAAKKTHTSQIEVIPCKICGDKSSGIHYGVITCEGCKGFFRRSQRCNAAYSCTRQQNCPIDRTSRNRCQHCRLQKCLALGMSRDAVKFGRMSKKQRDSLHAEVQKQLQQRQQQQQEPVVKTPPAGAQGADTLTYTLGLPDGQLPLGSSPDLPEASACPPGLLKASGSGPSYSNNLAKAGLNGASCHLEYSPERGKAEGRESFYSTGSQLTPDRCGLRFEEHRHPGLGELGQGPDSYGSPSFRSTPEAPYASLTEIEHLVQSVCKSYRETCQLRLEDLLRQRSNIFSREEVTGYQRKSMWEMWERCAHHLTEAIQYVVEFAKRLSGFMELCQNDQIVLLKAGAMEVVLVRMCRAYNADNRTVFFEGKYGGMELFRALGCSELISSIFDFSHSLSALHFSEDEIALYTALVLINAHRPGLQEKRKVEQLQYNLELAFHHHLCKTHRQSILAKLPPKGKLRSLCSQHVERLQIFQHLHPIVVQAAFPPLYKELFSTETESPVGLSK

[7] = Half life in mouse at 1 mg/kg, iv; type: ADME, organism-based; conditions: in vivo
Procedure, shortened: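 Mouse PK with iv 1 mg/kg and po 10 mg/kg, oral dose as a suspension in 1% methylcellulose 400cp + 0.1% Poloxamer 188. Plasma clearance (total and unbound), iv t1/2 and oral bioavailability F were derived from the iv and po profiles.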

[8] = as §1, with “IL-22” for “IL-17F”, “100” for “10”; type: functional; conditions: time 5 day; procedure, shortened: as §2
[9] = target: Cytochrome P450 3A4 (Homo sapiens, UniProt P08684); test: Drug metabolism assessed as CYP3A4 (unknown origin) mediated metabolite formation; type: ADME
[10] = as §1, with “IL-2” for “IL-17F”; type: functional; conditions: time 5 day; procedure, shortened: as §2
[11] = Half life in mouse at 100 mg/kg, po; type: ADME, organism-based; conditions: in vivo
Procedure, shortened: (§3)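 Oral ascending-dose PK in mice at 100 mg/kg (ratios against 10 mg/kg), given as a suspension in 1% methylcellulose 400cp + 0.1% Poloxamer. Cmax, AUClast and t1/2 come from plasma profiles.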

[12] = Ratio of AUClast in mouse at 100 mg/kg, po to AUClast in mouse at 10 mg/kg, po; type: ADME, organism-based; conditions: in vivo
Procedure, shortened: (§4)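 Mice dosed orally at 10, 30 or 100 mg/kg as a suspension in 1% methylcellulose 400cp + 0.1% Poloxamer (188). Tmax, Cmax, AUClast and oral t1/2 were taken from plasma concentration–time profiles. Ratios are the value at each dose over the value at 10 mg/kg.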

[13] = AUClast in mouse at 100 mg/kg, po; type: ADME, organism-based; set-up: time 0 - last, route oral, dose 100 mg/kg; conditions: in vivo; procedure, shortened: as §3
[14] = system: Mus musculus; test: (§5) In vivo inverse agonist activity at RORgamma in po dosed MOG(35-55) peptide/PTX-induced mechanistic C57BL/6 mouse model assessed as anti-CD3 induced IL-17A level in serum dosed for 5 days during MOG/PTX priming and followed by 45 mins prior to anti-CD3 challenge and measured after 2 hrs relative to control; type: functional, organism-based; conditions: dose mg/kg 10-100, time 5.0 day; procedure, shortened: as §2
[15] = as §5, with “in” for “in po dosed”, “serum at 30 mg/kg, po” for “serum”; type: functional; conditions: time 5 day; procedure, shortened: as §2
[16] = as §1, with “IL-2” for “IL-17F”, “30” for “10”; type: functional; conditions: time 5 day; procedure, shortened: as §2
[17] = Ratio of AUClast in mouse at 30 mg/kg, po to AUClast in mouse at 10 mg/kg, po; type: ADME, organism-based; conditions: in vivo; procedure, shortened: as §4
[18] = as §1, with “IL-10” for “IL-17F”, “30” for “10”, “(reference value: -11%)” for “relative to control”; type: functional; conditions: time 5 day; procedure, shortened: as §2
[19] = as §1, with “IFNgamma” for “IL-17F”, “100” for “10”; type: functional; conditions: time 5 day; procedure, shortened: as §2
[20] = AUClast in mouse at 30 mg/kg, po; type: ADME, organism-based; set-up: time 0 - last, route oral, dose 30 mg/kg; conditions: in vivo; procedure, shortened: as §4
[21] = as §1, with “IL-10” for “IL-17F”, “(reference value: -11%)” for “relative to control”; type: functional; conditions: time 5 day; procedure, shortened: as §2
[22] = Cmax in mouse at 30 mg/kg, po; type: ADME, organism-based; set-up: route oral, dose 30 mg/kg; conditions: in vivo; procedure, shortened: as §4
[23] = Tmax in mouse at 100 mg/kg, po; type: ADME, organism-based; conditions: in vivo
Procedure, shortened: (§6)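 Mice dosed orally with an ascending-dose series at 10, 30 and 100 mg/kg. Compound given as a suspension in 1% methylcellulose 400cp + 0.1% poloxamer. Plasma Tmax taken from the concentration profiles. The Cmax ratio is expressed relative to the 10 mg/kg dose.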

[24] = Tmax in mouse at 30 mg/kg, po; type: ADME, organism-based; conditions: in vivo; procedure, shortened: as §6
[25] = AUClast in mouse at 10 mg/kg, po; type: ADME, organism-based; set-up: route oral, time 0 - last, dose 10 mg/kg; conditions: in vivo; procedure, shortened: as §4
[26] = as §5, with “in” for “in po dosed”, “serum at 100 mg/kg, po” for “serum”; type: functional; conditions: time 5 day; procedure, shortened: as §2

Sequence of CYP2C9 (P11712 whole entry): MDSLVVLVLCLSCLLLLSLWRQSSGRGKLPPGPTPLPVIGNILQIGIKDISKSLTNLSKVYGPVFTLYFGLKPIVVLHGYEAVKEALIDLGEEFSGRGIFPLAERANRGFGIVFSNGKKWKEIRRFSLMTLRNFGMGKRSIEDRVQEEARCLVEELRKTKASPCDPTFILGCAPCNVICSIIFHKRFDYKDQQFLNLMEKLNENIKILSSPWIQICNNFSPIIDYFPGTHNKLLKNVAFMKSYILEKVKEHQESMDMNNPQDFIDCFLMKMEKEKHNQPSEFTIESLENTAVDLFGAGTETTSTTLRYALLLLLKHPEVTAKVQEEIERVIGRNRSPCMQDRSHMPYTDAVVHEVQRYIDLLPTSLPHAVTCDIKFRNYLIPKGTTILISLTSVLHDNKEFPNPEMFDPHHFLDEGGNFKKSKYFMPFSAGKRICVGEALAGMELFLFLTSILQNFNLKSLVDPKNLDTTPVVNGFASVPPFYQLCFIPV
Sequence of Cytochrome P450 3A4 (P08684 whole entry): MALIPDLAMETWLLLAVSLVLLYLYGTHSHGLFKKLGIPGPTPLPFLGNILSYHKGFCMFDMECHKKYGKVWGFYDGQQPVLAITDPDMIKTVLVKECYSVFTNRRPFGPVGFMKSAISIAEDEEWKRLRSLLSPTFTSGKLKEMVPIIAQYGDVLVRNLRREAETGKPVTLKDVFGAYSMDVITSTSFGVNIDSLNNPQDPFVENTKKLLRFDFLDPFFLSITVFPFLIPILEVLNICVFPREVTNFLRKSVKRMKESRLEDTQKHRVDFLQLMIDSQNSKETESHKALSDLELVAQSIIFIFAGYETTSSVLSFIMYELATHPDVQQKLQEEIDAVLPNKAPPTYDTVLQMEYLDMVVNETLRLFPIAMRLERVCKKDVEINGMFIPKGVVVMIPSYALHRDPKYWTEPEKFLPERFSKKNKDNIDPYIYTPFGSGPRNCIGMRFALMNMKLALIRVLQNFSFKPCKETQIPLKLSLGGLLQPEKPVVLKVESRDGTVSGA

CNC(=O)[C@@H]1CCCN1S(=O)(=O)c1ccc(Cl)c(COc2cccc3c(-c4cncn4C)cc(C(C)C)nc23)c1Cl
Activity [1]: -20% | Activity [2]: -60% | inhibition at 1 µM [3]: 100% | CL free [4]: 1620 mL/min/kg | CL free [5]: 33 mL/min/kg | EC50 [6]: 150 nM | half-life [7]: 9.6 min | Activity [8]: -45% | Fm [9]: 87% | Activity [10]: -39% | half-life [11]: 2.2 h | Ratio [12]: 58 | AUC(0-t) [13]: 270000 ng·h/mL | Activity [14]: Dose-dependent effect | Activity [15]: -52% | Activity [16]: -30% | Ratio [17]: 8.8 | Activity [18]: 66% | Activity [19]: -81% | AUC(0-t) [20]: 34200 ng·h/mL | Activity [21]: -3% | Cmax [22]: 11800 ng/mL | Tmax [23]: 3 h | Tmax [24]: 0.25 h | AUC(0-t) [25]: 3900 ng·h/mL | Activity [26]: -62%
